ChEMBL document CHEMBL1154760, “Optimization of a pipemidic acid autotaxin inhibitor” (J Med Chem, 2010)
Active and inactive are the calls of the source. No cut-off for these calls is given here.

Assays:
[1] = target: T1, Glycerophosphocholine cholinephosphodiesterase ENPP6 (Homo sapiens) (UniProt Q6UWR7); assay: Inhibition of NPP6 expressed in HEK293 cells assessed as para-nitrophenylphosphoryl choline hydrolysis; format: cell-based
T1 sequence (whole entry): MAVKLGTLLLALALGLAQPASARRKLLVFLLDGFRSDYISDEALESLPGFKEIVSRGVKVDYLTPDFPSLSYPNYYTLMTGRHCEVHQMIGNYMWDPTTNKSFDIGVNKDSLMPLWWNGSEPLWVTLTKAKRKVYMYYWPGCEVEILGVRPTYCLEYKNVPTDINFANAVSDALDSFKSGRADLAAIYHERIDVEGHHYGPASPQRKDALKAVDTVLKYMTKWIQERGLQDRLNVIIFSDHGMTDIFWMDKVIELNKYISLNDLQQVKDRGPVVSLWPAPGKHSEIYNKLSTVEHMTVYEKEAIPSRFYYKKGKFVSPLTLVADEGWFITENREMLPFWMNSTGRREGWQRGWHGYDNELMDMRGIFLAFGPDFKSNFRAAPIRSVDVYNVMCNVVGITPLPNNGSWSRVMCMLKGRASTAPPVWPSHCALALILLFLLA
In short: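 NPP6 from conditioned medium of HEK293 cells transiently transfected with human NPP6. Inhibitor at 10 μM in 1% DMSO. Substrate pNPPC at 10 mM in 100 mM Tris-HCl pH 9.0 with 500 mM NaCl and 0.05% Triton X-100, 37 °C. Absorbance read at 1 h, normalized to vehicle after cell-free-medium blank. Mean ± SD of ≥3 wells.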

[2] = target: T2, Ectonucleotide pyrophosphatase/phosphodiesterase family member 7 (Homo sapiens) (UniProt Q6UWV6); assay: Inhibition of NPP7 expressed in HEK293 cells assessed as para-nitrophenylphosphoryl choline hydrolysis; format: cell-based
T2 sequence (whole entry): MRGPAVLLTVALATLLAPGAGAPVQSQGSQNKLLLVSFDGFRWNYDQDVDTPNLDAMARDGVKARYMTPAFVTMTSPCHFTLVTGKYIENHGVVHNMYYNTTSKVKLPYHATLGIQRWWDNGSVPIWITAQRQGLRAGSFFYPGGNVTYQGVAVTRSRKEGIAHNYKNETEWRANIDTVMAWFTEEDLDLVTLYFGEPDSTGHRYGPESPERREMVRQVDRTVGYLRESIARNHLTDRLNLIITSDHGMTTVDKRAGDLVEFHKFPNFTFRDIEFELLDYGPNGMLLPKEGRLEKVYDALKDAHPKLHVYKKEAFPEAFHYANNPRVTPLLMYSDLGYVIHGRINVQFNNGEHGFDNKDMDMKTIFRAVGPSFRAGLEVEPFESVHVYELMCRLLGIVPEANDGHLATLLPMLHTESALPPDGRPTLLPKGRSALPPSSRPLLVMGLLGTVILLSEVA
In short: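 NPP7 from concentrated conditioned medium of transfected HEK293 cells (human NPP7). Inhibitor at 10 μM in 1% DMSO. Substrate pNPPC at […] in 50 mM Tris-HCl pH 8.5 with 150 mM NaCl and 10 mM taurocholic acid, no EDTA, 37 °C. Absorbance taken at 1 h, vehicle-normalized after blank. Mean ± SD of ≥3 wells.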

Autotaxin [3] = target: T3, Autotaxin (Homo sapiens, UniProt Q13822); assay: Noncompetitive type inhibition of human autotaxin at enzyme-substrate complex isolated from […] assessed as blockade of FS3 substrate hydrolysis by FRET assay
In short: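 ATX source: ~10× concentrated serum-free conditioned medium from MDA-MB-435 cells, buffer-exchanged into 50 mM Tris pH 7.4 with 20% ethylene glycol. FS-3 300 nM–20 μM with three inhibitor levels, including zero. Buffer: 50 mM Tris pH 8.0, 140 mM NaCl, 5 mM KCl, 1 mM CaCl2/MgCl2, 30 μM stripped BSA. Run at 37 °C, ex485/em528. Ki′ from simultaneous nonlinear fit to four inhibition models; lowest residual error chosen.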

Autotaxin [4] = target: T3, Autotaxin; assay: Noncompetitive type inhibition of human autotaxin at free state isolated from MDA-MB-231 cells assessed as blockade of FS3 substrate hydrolysis by FRET assay; format: cell-based
Autotaxin [5] = target: T3, Autotaxin; assay: Competitive inhibition of human autotaxin at free state isolated from MDA-MB-231 cells assessed as blockade of FS3 substrate hydrolysis by FRET assay; format: cell-based

Row | Compound | Activity [1] | Activity [2] | Ki (Autotaxin [3]) [µM] | Ki (Autotaxin [4]) [µM] | Ki (Autotaxin [5]) [µM]
1 | CCn1cc(C(=O)O)c(=O)c2cnc(N3CCN(C(=S)Nc4ccc(C(F)(F)F)cc4)CC3)nc21 | inactive | inactive | 13.2 | 13.2 | –
2 | CCn1cc(C(=O)O)c(=O)c2cnc(N3CCN(C(=S)Nc4cc(C(F)(F)F)cc(C(F)(F)F)c4)CC3)nc21 | inactive | inactive | – | – | 4
3 | CCn1cc(C(=O)O)c(=O)c2cnc(N3CCN(C(=S)Nc4cc(C)cc(C)c4)CC3)nc21 | inactive | inactive | – | – | 4.2
4 | CCn1cc(C(=O)O)c(=O)c2cnc(N3CCN(C(=S)Nc4ccc5nsnc5c4)CC3)nc21 | inactive | inactive | – | – | 7.1
5 | CCn1cc(C(=O)O)c(=O)c2cnc(N3CCN(C(=S)Nc4ccc(F)cc4)CC3)nc21 | inactive | inactive | – | – | –
6 | CCn1cc(C(=O)O)c(=O)c2cnc(N3CCN(C(=S)Nc4cc(Cl)ccc4Cl)CC3)nc21 | inactive | inactive | – | – | –
7 | CCCCCCCCc1ccc(CCC(N)(CO)CCCP(=O)(O)O)cc1 (centres undefined) | – | – | – | 0.2 | –
8 | CCn1cc(C(=O)O)c(=O)c2cnc(N3CCN(C(=S)Nc4ccc(I)cc4)CC3)nc21 | inactive | inactive | – | – | –
9 | CCn1cc(C(=O)O)c(=O)c2cnc(N3CCN(C(=S)Nc4ccc(Cl)cc4)CC3)nc21 | inactive | inactive | – | – | 5.7

Second part, the compound after the results:

Row | Activity [1] | Activity [2] | Ki (Autotaxin [3]) [µM] | Ki (Autotaxin [4]) [µM] | Ki (Autotaxin [5]) [µM] | Compound
10 | inactive | inactive | – | – | – | CCn1cc(C(=O)O)c(=O)c2cnc(N3CCN(C(=S)Nc4cccc(F)c4)CC3)nc21
11 | inactive | inactive | – | – | – | CCn1cc(C(=O)O)c(=O)c2cnc(N3CCN(C(=S)Nc4cccc(OC)c4)CC3)nc21
12 | inactive | inactive | – | – | – | CCn1cc(C(=O)O)c(=O)c2cnc(N3CCN(C(=S)Nc4cccc(I)c4)CC3)nc21
13 | inactive | inactive | – | – | – | CCn1cc(C(=O)O)c(=O)c2cnc(N3CCN(C(=S)Nc4ccc(C)cc4)CC3)nc21
14 | inactive | inactive | – | – | 0.7 | CCn1cc(C(=O)O)c(=O)c2cnc(N3CCN(C(=S)Nc4cccc(C(F)(F)F)c4)CC3)nc21
15 | inactive | inactive | – | – | 4.5 | CCn1cc(C(=O)O)c(=O)c2cnc(N3CCN(C(=S)Nc4cccc(C)c4)CC3)nc21
16 | inactive | inactive | – | – | – | CCn1cc(C(=O)O)c(=O)c2cnc(N3CCN(C(=S)Nc4cccc(Cl)c4)CC3)nc21
